Six molecules from ChEMBL document CHEMBL1122726, “Analogues of platelet activating factor (PAF). 1. Some modifications of the alkoxy chain” (J Med Chem, 1984) can be followed below.

The species named for assay [1] is Oryctolagus cuniculus. Kind of assay: Tested for maximum aggregation units at specified molar concentration. Format: functional. The gist of the method:
(§1)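 Platelet-rich plasma from citrated cardiac-puncture blood of unanesthetized male New Zealand white rabbits, low-speed spin. Count adjusted with platelet-poor plasma, within 350000-600000/µL. 450 µL PRP plus 50 µL compound stock solution. EC50 taken as the concentration giving 50% of that compound's own maximum aggregation, from the mean dose-response curve of experiments with two to six replicates per dose. Maximum aggregation given in aggregation units at the stated molar concentration.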

Assay [2] concerns Rattus norvegicus. Kind of assay: Tested for the dose needed to decrease mean arterial blood pressure (MABP) 50 mmHg in male rats, iv. Type of assay: functional. The method in brief: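 Spontaneously hypertensive rats, arterial and venous catheters tunneled subcutaneously and exteriorized at the neck, studied at least 16 h after surgery while held in restraining cages. Compound dissolved in saline or 10-25% ethanol in saline, given as a rapid iv bolus at 1 mL/kg followed by a flush. Pressure read at 1-min intervals for 15 min after dosing. Maximum MABP change per rat, averaged per dose. Least-squares regression, solved for a −50 mmHg response.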

The nature of assay [3]: Ratio = (MABP / platelet EC50 ) x 10 E -8. Format: functional. The gist of the method:
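Intravenous dose lowering MABP by 50 mmHg in spontaneously hypertensive rats, divided by the EC50 for aggregation of rabbit platelet-rich plasma, then multiplied by 10^-8.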

The species named for assay [4] is Oryctolagus cuniculus. In words: Tested for the molar concentration required to cause 50% of maximum aggregation.
Assay [5] is filed under the species Oryctolagus cuniculus. Kind of assay: Tested for maximum aggregation units at specified molar concentration; g= No response. Type of assay: functional. The method in brief:
as §1

Assay [6] is filed under the species Rattus norvegicus. In words: Tested for the molar concentration required to cause 50% of maximum aggregation. Format: functional, organism-based. The gist of the method:
as §1

Where only a bound is given, the exact number is not on record here.

`CCCCCCCCCCCCCCCCOCC(COP(=O)([O-])OCC[N+](C)(C)C)OC(C)=O` (configuration not stated) [PLATELET ACTIVATING FACTOR] registered a Max platelet response in the assay filed under Oryctolagus cuniculus [1] of 71. In the assay on Rattus norvegicus [2], the Dose came to 1.25 µg/kg. For the same molecule, the Ratio in assay [3] amounted to 0.56. The same molecule showed an EC50 in the assay filed under Oryctolagus cuniculus [4] of 22.2 nM.
In the case of `CCCCCCCCCCCCCCCCCCOCC(COP(=O)([O-])OCC[N+](C)(C)C)OC(C)=O` (configuration not stated), the Max platelet response in the assay filed under Oryctolagus cuniculus [1] is 79. The Dose in the assay with Rattus norvegicus [2] is 3.17 µg/kg. In assay [3], the Ratio is 1.98. The same molecule registered an EC50 in the assay listed under Oryctolagus cuniculus [4] of 16 nM.
In the same order, the values of `CCCCCCCCCCCCCCc1cccc(OCC(COP(=O)([O-])OCC[N+](C)(C)C)OC(C)=O)c1` (configuration not stated) are 70, 0.43 µg/kg, 0.1 and 44 nM.
For `CCCCCCCCCCCCCCCCc1ccccc1OCC(COP(=O)([O-])OCC[N+](C)(C)C)OC(C)=O` (configuration not stated), in the assay listed under Oryctolagus cuniculus [5], the Max platelet response result was “No response”. In the assay filed under Oryctolagus cuniculus [4], the concentration for a half-maximal effect (EC50) is over 10000 nM.
Consider `CCCCCCCCCCCCCCc1ccc(OCC(COP(=O)([O-])OCC[N+](C)(C)C)OC(C)=O)cc1` (configuration not stated), for which, in the assay listed under Oryctolagus cuniculus [1], the Max platelet response is 80. The Dose in the assay on Rattus norvegicus [2] stood at 12.56 µg/kg. Also, the Ratio in assay [3] is listed as 2.37. Also, in the assay filed under Oryctolagus cuniculus [4], it took 53 nM to reach a half-maximal effect (EC50).
For the molecule `CCCCCCCCCCCCCCCCCC(COP(=O)([O-])OCC[N+](C)(C)C)OC(C)=O` (configuration not stated), the midpoint of the response in the assay filed under Rattus norvegicus [6], the EC50, lay at 3100 nM. In the assay filed under Oryctolagus cuniculus [1], this molecule yielded a Max platelet response of 31. Also, in the assay on Rattus norvegicus [2], the Dose was 357.3 µg/kg. In assay [3], the Ratio is given as 1.15.

One may read the EC50 as the concentration needed to bring the measured effect to its halfway point.
